According to ChEMBL document CHEMBL4400542, “Epidermal Growth Factor Receptor-Targeted Multifunctional Photosensitizers for Bladder Cancer Imaging and Photodynamic Therapy” (J Med Chem, 2019):
pIC50: −log10 of the molar value. Activity calls are given as the source filed them. The calls are words filed in the database; no cut-off is given here.

Key:
[1] = Induction of singlet oxygen generation in deaerated toluene at 670 nm assessed as singlet decay life time by femtosecond transient absorption spectroscopy; type: functional
[2] = target: Epidermal growth factor receptor (Homo sapiens) (UniProt P00533); assay: Inhibition of EGFR autophosphorylation at Ty1068 in human UM-UC-3 cells at 100 nM followed by PDT and measured after 24 hrs by Western blot analysis; type: cell-based
[3] = Drug accumulation in lysosomes of human UM-UC-3 cells at 500 nM formulated with 1% tween 80 solution after 24 hrs by lysosphere green based fluorimetry; type: ADME, subcellular, Lysosome; details: umuc3, 24 h, 0.5 µM
[4] = Drug accumulation in mitochondria of human UM-UC-3 cells at 500 nM formulated with 2% pluronic F-127 solution after 24 hrs by mitotracker red based fluorimetry; type: ADME; details: umuc3, 24 h, 0.5 µM
UMUC3 [5] = assay: Induction of apoptosis in human UM-UC-3 cells assessed as increase in apoptotic cells at 1 uM in absence of light by Annexin V/propidium iodide-staining based flow cytometry; type: cell-based; details: umuc3, 1 µM
[6] = Drug accumulation in mitochondria of human T24 cells at 500 nM formulated with 2% pluronic F-127 solution after 24 hrs by mitotracker red based fluorimetry; type: ADME; details: t-24, 24 h, 0.5 µM
[7] = Drug accumulation in human UM-UC-3 cells at 500 nM formulated with 2% pluronic F-127 solution after 24 hrs by CARY-fluorimetry; type: ADME, cell-based; details: umuc3, 24 h, 0.5 µM
[8] = Drug accumulation in mitochondria of human UM-UC-3 cells at 500 nM formulated with 1% tween 80 solution after 24 hrs by mitotracker red based fluorimetry; type: ADME; details: umuc3, 24 h, 0.5 µM
[9] = Drug uptake in human UM-UC-3 cells assessed as increase in gray value intensity at 500 nM after 48 hrs in absence of gleevec by Hoechst 33342 staining based fluorescence microscopy; type: ADME, cell-based; details: umuc3, 24 h, 0.5 µM, in the assay text read “24 hrs” for “48 hrs”
Method in brief: (§1)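 Cells plated at 100k per well, grown to 80% confluency, refreshed, then incubated 24 h with PS at 500 nM with or without Gleevec 5 µM. Washed twice with PBS, Hoechst 33342 added, imaged by fluorescence microscopy; grey value normalized to cell number, triplicate groups and images.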

[10] = Drug uptake in human T24 cells assessed as increase in gray value intensity at 1 uM pretreated for 24 hrs followed by compound washout and measured after 4 hrs by Hoechst 33342 staining based fluorescence microscopy; type: ADME, cell-based; details: t-24, 4 h
Method in brief: (§2)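 Cells pre-incubated 24 h with free erlotinib before PS addition. Legend describes PS at 1 uM or erlotinib at 3 uM for 4 h, then three warm PBS washes. Imaged by fluorescence microscopy; grey value per field normalized to cell count, triplicate wells, each imaged in triplicate.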

[11] = Induction of singlet oxygen generation in deaerated toluene at 670 nm assessed as rate of singlet decay by femtosecond transient absorption spectroscopy; type: functional
T-24 [12] = assay: Induction of apoptosis in human T24 cells assessed as increase in apoptotic cells at 1 uM in absence of light by Annexin V/propidium iodide-staining based flow cytometry; type: cell-based; details: t-24, 1 µM
[13] = target: Epidermal growth factor receptor (Homo sapiens) (UniProt P00533); assay: Inhibition of EGFR autophosphorylation at Ty1068 in human UM-UC-3 cells at 1 uM followed by PDT and measured after 24 hrs by Western blot analysis; type: cell-based
UMUC3 [14] = assay: Photo-activated cytotoxicity against human UM-UC-3 cells assessed as reduction in cell viability preincubated for 24 hrs followed by 1 J/cm2 light irradiation and measured after 48 hrs formulated with 1% tween 80 solution by MTT assay; type: functional, cell-based; details: UMUC3, light or radiation study
Method in brief: (§3)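 Cells plated at 10k per well, allowed 24 h to adhere, then PS added in two-fold dilutions from 1 µM top for 24 h. Irradiated at 665 nm, 1.0 J/cm2 at 3.2 mW/cm2. Viability by MTT 48 h after PDT: about 2 h incubation, formazan dissolved in DMSO, absorbance at 570 nm.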

T-24 [15] = assay: Photo-activated cytotoxicity against human T24 cells assessed as reduction in cell viability preincubated for 24 hrs followed by 1 J/cm2 light irradiation and measured after 48 hrs formulated with 2% pluronic F-127 solution by MTT assay; type: functional, cell-based; details: T-24, light or radiation study; method in brief: as §3
[16] = Drug accumulation in human T24 cells at 500 nM formulated with 2% pluronic F-127 solution after 24 hrs by CARY-fluorimetry; type: ADME, cell-based; details: t-24, 24 h, 0.5 µM
UMUC3 [17] = assay: Induction of oxidative stress in human UM-UC-3 cells assessed as increase in ROS production at 1 uM in presence of 1 J/cm2 light irradiation and measured at 20 min post light exposure by DCFDA-fluorescence based assay relative to control; type: functional
Method in brief: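 UMUC3 cells at 10k per well; after 24 h, PS added at 1 µM for 24 h (Tween80 formulation). DCFDA 1 µM for 20 min, fluorescence read (ex 492, em 517). Then 665 nm light, 1 J total at 3.2 mW/cm2, and read again. No-DCFDA background subtracted; 0.05% H2O2 control wells.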

[18] = Stability at -4 degC for 2 months; type: physicochemical; details: 1461 h
Method in brief: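 Photosensitizer formulations in Tween80 or Pluronic F-127 were stored at -4 °C, alongside a -20 °C set, for two months. Stability was judged by visible precipitation and change in pH.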

[19] = Drug uptake in human UM-UC-3 cells assessed as increase in gray value intensity at 1 uM pretreated for 24 hrs followed by compound washout and measured after 4 hrs by Hoechst 33342 staining based fluorescence microscopy; type: ADME, cell-based; details: umuc3, 4 h; method in brief: as §2
[20] = Drug accumulation in mitochondria of human T24 cells at 500 nM formulated with 1% tween 80 solution after 24 hrs by mitotracker red based fluorimetry; type: ADME; details: t-24, 24 h, 0.5 µM
[21] = Drug accumulation in human UM-UC-3 cells at 500 nM formulated with 1% tween 80 solution after 24 hrs by CARY-fluorimetry; type: ADME, cell-based; details: umuc3, 24 h, 0.5 µM
UMUC3 [22] = assay: Photo-activated cytotoxicity against human UM-UC-3 cells assessed as reduction in cell viability preincubated for 24 hrs followed by 1 J/cm2 light irradiation and measured after 48 hrs formulated with 2% pluronic F-127 solution by MTT assay; type: functional, cell-based; details: UMUC3, light or radiation study; method in brief: as §3
[23] = Drug accumulation in lysosomes of human T24 cells at 500 nM formulated with 2% pluronic F-127 solution after 24 hrs by lysosphere green based fluorimetry; type: ADME, subcellular, Lysosome; details: t-24, 24 h, 0.5 µM
[24] = Drug accumulation in lysosomes of human T24 cells at 500 nM formulated with 1% tween 80 solution after 24 hrs by lysosphere green based fluorimetry; type: ADME, subcellular, Lysosome; details: t-24, 24 h, 0.5 µM
T-24 [25] = assay: Photo-activated cytotoxicity against human T24 cells assessed as reduction in cell viability preincubated for 24 hrs followed by 1 J/cm2 light irradiation and measured after 48 hrs formulated with 1% tween 80 solution by MTT assay; type: functional, cell-based; details: T-24, light or radiation study; method in brief: as §3
[26] = Stability at -20 degC for 2 months; type: physicochemical; details: 1461 h
Method in brief: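 Formulated PS stored at -4 °C or -20 °C for two months; checked for precipitation and pH change.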

[27] = Drug uptake in human UM-UC-3 cells assessed as increase in gray value intensity at 500 nM after 48 hrs in presence of gleevec by Hoechst 33342 staining based fluorescence microscopy; type: ADME, cell-based; details: umuc3, 24 h, 0.5 µM, in the assay text read “after 24 hrs” for “after 48 hrs”; method in brief: as §1
[28] = Drug accumulation in human T24 cells at 500 nM formulated with 1% tween 80 solution after 24 hrs by CARY-fluorimetry; type: ADME, cell-based; details: t-24, 24 h, 0.5 µM

Epidermal growth factor receptor (Homo sapiens), sequence (P00533 whole entry): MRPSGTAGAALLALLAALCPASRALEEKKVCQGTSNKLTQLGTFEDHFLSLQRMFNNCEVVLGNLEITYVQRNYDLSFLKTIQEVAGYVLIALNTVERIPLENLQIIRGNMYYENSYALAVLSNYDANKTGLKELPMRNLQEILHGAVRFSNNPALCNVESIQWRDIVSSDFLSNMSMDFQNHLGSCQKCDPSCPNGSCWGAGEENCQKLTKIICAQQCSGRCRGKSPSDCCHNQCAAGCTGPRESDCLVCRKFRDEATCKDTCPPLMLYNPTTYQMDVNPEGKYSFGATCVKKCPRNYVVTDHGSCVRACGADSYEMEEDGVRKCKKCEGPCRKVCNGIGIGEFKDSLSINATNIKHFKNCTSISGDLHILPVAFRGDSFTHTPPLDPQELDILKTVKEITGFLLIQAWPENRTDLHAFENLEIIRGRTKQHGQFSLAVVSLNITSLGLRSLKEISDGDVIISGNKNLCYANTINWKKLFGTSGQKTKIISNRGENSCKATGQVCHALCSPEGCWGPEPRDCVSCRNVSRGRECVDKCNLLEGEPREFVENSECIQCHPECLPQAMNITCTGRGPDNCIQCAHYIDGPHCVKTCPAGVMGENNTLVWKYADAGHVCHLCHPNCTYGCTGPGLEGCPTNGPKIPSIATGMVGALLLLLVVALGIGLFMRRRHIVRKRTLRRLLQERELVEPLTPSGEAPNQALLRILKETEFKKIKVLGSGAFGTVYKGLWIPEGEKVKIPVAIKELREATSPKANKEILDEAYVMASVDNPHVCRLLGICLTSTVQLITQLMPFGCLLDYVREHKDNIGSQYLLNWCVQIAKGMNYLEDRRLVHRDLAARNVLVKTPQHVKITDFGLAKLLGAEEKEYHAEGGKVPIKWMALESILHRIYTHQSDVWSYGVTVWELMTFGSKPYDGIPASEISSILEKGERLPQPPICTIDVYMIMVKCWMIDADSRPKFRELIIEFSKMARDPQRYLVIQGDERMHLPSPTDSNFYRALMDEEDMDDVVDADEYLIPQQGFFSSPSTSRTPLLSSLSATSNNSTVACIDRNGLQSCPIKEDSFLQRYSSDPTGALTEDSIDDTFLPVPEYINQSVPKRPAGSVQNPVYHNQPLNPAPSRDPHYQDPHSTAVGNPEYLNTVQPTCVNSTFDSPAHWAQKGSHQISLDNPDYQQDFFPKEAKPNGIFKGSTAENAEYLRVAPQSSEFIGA

Compound	Time [1]	inhibition [2]	Drug uptake [3]	Drug uptake [4]	Activity (UMUC3 [5])	Drug uptake [6]	Drug uptake [7]	Drug uptake [8]	Drug uptake [9]	Drug uptake [10]	K [11]	Activity (T-24 [12])	inhibition [13]	pIC50 (UMUC3 [14])	pIC50 (T-24 [15])	Drug uptake [16]	fold change (FC) (UMUC3 [17])	Stability [18]	Drug uptake [19]	Drug uptake [20]	also measured
CCC1=C(C)c2cc3[nH]c(cc4nc(c5c6[nH]c(cc1n2)c(C)c6C(=O)C5)[C@@H](CCC(=O)OC)[C@@H]4C)c(C)c3C(C)OCc1cccc(I)c1 (stereo partly specified)	1 nanoseconds	Active	Active	Active	Non-Toxic	Active	Active	Active	Active	Active	1 ×10⁹ /s	Non-Toxic	inactive	7.02	6.75	Active	2.5	Stable	Active	Active	Drug uptake [21]: Active; pIC50 (UMUC3 [22]): 6.70; Drug uptake [23]: Active; Drug uptake [24]: Active; pIC50 (T-24 [25]): 7.13; Stability [26]: Stable; Drug uptake [27]: Active; Drug uptake [28]: Active
CCC1=C(C)c2cc3[nH]c(cc4nc(c5c6[nH]c(cc1n2)c(C)c6C(=O)C5)[C@@H](CCC(=O)NCc1cccc(I)c1)[C@@H]4C)c(C)c3C(C)OCc1cccc(C#Cc2cccc(Nc3ncnc4cc(OCCOC)c(OCCOC)cc34)c2)c1 (stereo partly specified)	83 pS	Active	Active	Active	Non-Toxic	Active	Active	Active	Not Active	Active	1.2 ×10¹⁰ /s	Non-Toxic	Active	6.22	5.90	Active	0.9	Stable	Not Active	Active	Drug uptake [21]: Active; pIC50 (UMUC3 [22]): 6.49; Drug uptake [23]: Active; Drug uptake [24]: Active; pIC50 (T-24 [25]): 5.99; Stability [26]: Stable; Drug uptake [27]: Not Active; Drug uptake [28]: Active
